ChEMBL document CHEMBL4138284, “Biomimetic Stereoselective Sulfa-Michael Addition Leads to Platensimycin and Platencin Sulfur Analogues against Methicillin-Resistant Staphylococcus aureus” (J Nat Prod, 2018)
Values after ≈ are worked out from the molar mass of the structure shown.

Tested on: Staphylococcus aureus
Assay: Antibacterial activity against methicillin-resistant Staphylococcus aureus isolate 7 incubated overnight by agar dilution method
Assay type: functional
Outline: (§1)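 MIC by agar dilution. Strains were grown overnight in LB broth and diluted, then about 10^4 CFU (2 μL spots) were spotted onto LB agar plates containing test compound at 0.5 to 8 μg mL−1 agar. Plates were incubated overnight at 37 °C and inspected for growth. Clinical MSSA and MRSA isolates came from local hospitals.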

Structure (SMILES) | MIC
C[C@]12C[C@@]34C=CC(=O)[C@@](C)(CCC(=O)Nc5c(O)ccc(C(=O)O)c5O)[C@@H]3[C@H](C[C@@H]1C4)O2 | 1 µg/mL (≈ 2.27 µM)
C[C@]12C[C@]34C[C@@H]1C[C@H](O2)[C@H]3[C@](C)(CCC(=O)Nc1c(O)ccc(C(=O)O)c1O)C(=O)C[C@@H]4SC(=O)c1cc(F)cc(F)c1 | 2 µg/mL (≈ 3.25 µM)

Tested on: Staphylococcus aureus
Assay: Antibacterial activity against methicillin-resistant Staphylococcus aureus isolate 5 incubated overnight by agar dilution method
Assay type: functional
Outline: as §1

Structure (SMILES) | MIC
C[C@]12C[C@@]34C=CC(=O)[C@@](C)(CCC(=O)Nc5c(O)ccc(C(=O)O)c5O)[C@@H]3[C@H](C[C@@H]1C4)O2 | 1 µg/mL (≈ 2.27 µM)
C[C@]12C[C@]34C[C@@H]1C[C@H](O2)[C@H]3[C@](C)(CCC(=O)Nc1c(O)ccc(C(=O)O)c1O)C(=O)C[C@@H]4SC(=O)c1cc(F)cc(F)c1 | 2 µg/mL (≈ 3.25 µM)

Tested on: Staphylococcus aureus
Assay: Antibacterial activity against methicillin-sensitive Staphylococcus aureus isolate 4 incubated overnight by agar dilution method
Assay type: functional
Outline: as §1

Structure (SMILES) | MIC
C[C@]12C[C@@]34C=CC(=O)[C@@](C)(CCC(=O)Nc5c(O)ccc(C(=O)O)c5O)[C@@H]3[C@H](C[C@@H]1C4)O2 | 0.5 µg/mL (≈ 1.13 µM)
C[C@]12C[C@]34C[C@@H]1C[C@H](O2)[C@H]3[C@](C)(CCC(=O)Nc1c(O)ccc(C(=O)O)c1O)C(=O)C[C@@H]4SC(=O)c1cc(F)cc(F)c1 | 2 µg/mL (≈ 3.25 µM)

Tested on: Staphylococcus aureus
Assay: Antibacterial activity against methicillin-resistant Staphylococcus aureus isolate 8 incubated overnight by agar dilution method
Assay type: functional
Outline: as §1

Structure (SMILES) | MIC
C[C@]12C[C@@]34C=CC(=O)[C@@](C)(CCC(=O)Nc5c(O)ccc(C(=O)O)c5O)[C@@H]3[C@H](C[C@@H]1C4)O2 | 1 µg/mL (≈ 2.27 µM)
C[C@]12C[C@]34C[C@@H]1C[C@H](O2)[C@H]3[C@](C)(CCC(=O)Nc1c(O)ccc(C(=O)O)c1O)C(=O)C[C@@H]4SC(=O)c1cc(F)cc(F)c1 | 2 µg/mL (≈ 3.25 µM)

Tested on: Staphylococcus aureus
Assay: Antibacterial activity against methicillin-sensitive Staphylococcus aureus isolate 2 incubated overnight by agar dilution method
Assay type: functional
Outline: as §1

Structure (SMILES) | MIC
C[C@]12C[C@@]34C=CC(=O)[C@@](C)(CCC(=O)Nc5c(O)ccc(C(=O)O)c5O)[C@@H]3[C@H](C[C@@H]1C4)O2 | 0.5 µg/mL (≈ 1.13 µM)
C[C@]12C[C@]34C[C@@H]1C[C@H](O2)[C@H]3[C@](C)(CCC(=O)Nc1c(O)ccc(C(=O)O)c1O)C(=O)C[C@@H]4SC(=O)c1cc(F)cc(F)c1 | 1 µg/mL (≈ 1.62 µM)

Tested on: Staphylococcus aureus
Assay: Antibacterial activity against methicillin-resistant Staphylococcus aureus isolate 9 incubated overnight by agar dilution method
Assay type: functional
Outline: as §1

Structure (SMILES) | MIC
C[C@]12C[C@@]34C=CC(=O)[C@@](C)(CCC(=O)Nc5c(O)ccc(C(=O)O)c5O)[C@@H]3[C@H](C[C@@H]1C4)O2 | 1 µg/mL (≈ 2.27 µM)
C[C@]12C[C@]34C[C@@H]1C[C@H](O2)[C@H]3[C@](C)(CCC(=O)Nc1c(O)ccc(C(=O)O)c1O)C(=O)C[C@@H]4SC(=O)c1cc(F)cc(F)c1 | 2 µg/mL (≈ 3.25 µM)

Tested on: Staphylococcus aureus
Assay: Antibacterial activity against methicillin-resistant Staphylococcus aureus isolate 10 incubated overnight by agar dilution method
Assay type: functional
Outline: as §1

Structure (SMILES) | MIC
C[C@]12C[C@@]34C=CC(=O)[C@@](C)(CCC(=O)Nc5c(O)ccc(C(=O)O)c5O)[C@@H]3[C@H](C[C@@H]1C4)O2 | 0.5 µg/mL (≈ 1.13 µM)
C[C@]12C[C@]34C[C@@H]1C[C@H](O2)[C@H]3[C@](C)(CCC(=O)Nc1c(O)ccc(C(=O)O)c1O)C(=O)C[C@@H]4SC(=O)c1cc(F)cc(F)c1 | 2 µg/mL (≈ 3.25 µM)

Tested on: Staphylococcus aureus
Assay: Antibacterial activity against methicillin-sensitive Staphylococcus aureus isolate 1 incubated overnight by agar dilution method
Assay type: functional
Outline: as §1

Structure (SMILES) | MIC
C[C@]12C[C@@]34C=CC(=O)[C@@](C)(CCC(=O)Nc5c(O)ccc(C(=O)O)c5O)[C@@H]3[C@H](C[C@@H]1C4)O2 | 0.5 µg/mL (≈ 1.13 µM)
C[C@]12C[C@]34C[C@@H]1C[C@H](O2)[C@H]3[C@](C)(CCC(=O)Nc1c(O)ccc(C(=O)O)c1O)C(=O)C[C@@H]4SC(=O)c1cc(F)cc(F)c1 | 1 µg/mL (≈ 1.62 µM)

Tested on: Staphylococcus aureus
Assay: Antibacterial activity against Staphylococcus aureus ATCC 29213 incubated overnight by agar dilution method
Assay type: functional
Outline: as §1

Structure (SMILES) | MIC
C[C@]12C[C@@]34C=CC(=O)[C@@](C)(CCC(=O)Nc5c(O)ccc(C(=O)O)c5O)[C@@H]3[C@H](C[C@@H]1C4)O2 | 1 µg/mL (≈ 2.27 µM)
C[C@]12C[C@]34C[C@@H]1C[C@H](O2)[C@H]3[C@](C)(CCC(=O)Nc1c(O)ccc(C(=O)O)c1O)C(=O)C[C@@H]4SC(=O)c1cc(F)cc(F)c1 | 2 µg/mL (≈ 3.25 µM)

Tested on: Staphylococcus aureus
Assay: Antibacterial activity against methicillin-sensitive Staphylococcus aureus isolate 3 incubated overnight by agar dilution method
Assay type: functional
Outline: as §1

Structure (SMILES) | MIC
C[C@]12C[C@@]34C=CC(=O)[C@@](C)(CCC(=O)Nc5c(O)ccc(C(=O)O)c5O)[C@@H]3[C@H](C[C@@H]1C4)O2 | 0.5 µg/mL (≈ 1.13 µM)
C[C@]12C[C@]34C[C@@H]1C[C@H](O2)[C@H]3[C@](C)(CCC(=O)Nc1c(O)ccc(C(=O)O)c1O)C(=O)C[C@@H]4SC(=O)c1cc(F)cc(F)c1 | 2 µg/mL (≈ 3.25 µM)

Tested on: Staphylococcus aureus
Assay: Antibacterial activity against methicillin-resistant Staphylococcus aureus isolate 6 incubated overnight by agar dilution method
Assay type: functional
Outline: as §1

Structure (SMILES) | MIC
C[C@]12C[C@@]34C=CC(=O)[C@@](C)(CCC(=O)Nc5c(O)ccc(C(=O)O)c5O)[C@@H]3[C@H](C[C@@H]1C4)O2 | 1 µg/mL (≈ 2.27 µM)
C[C@]12C[C@]34C[C@@H]1C[C@H](O2)[C@H]3[C@](C)(CCC(=O)Nc1c(O)ccc(C(=O)O)c1O)C(=O)C[C@@H]4SC(=O)c1cc(F)cc(F)c1 | 1 µg/mL (≈ 1.62 µM)

Tested on: Staphylococcus aureus
Assay: Antibacterial activity against methicillin-resistant Staphylococcus aureus isolate 11 incubated overnight by agar dilution method
Assay type: functional
Outline: as §1

Structure (SMILES) | MIC
C[C@]12C[C@@]34C=CC(=O)[C@@](C)(CCC(=O)Nc5c(O)ccc(C(=O)O)c5O)[C@@H]3[C@H](C[C@@H]1C4)O2 | 1 µg/mL (≈ 2.27 µM)
